The nature of data set [1]: Distribution coefficient, log D in octanol and […] at pH 7.4. It is filed as physicochemical. The method in brief:
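Shake-flask: 50 µg peptide in pre-equilibrated 0.05 M Hepes/0.1 M NaCl pH 7.4 with octanol, vortexed 2 min, centrifuged; both phases quantified by RP-HPLC; D = octanol/buffer ratio; triplicate.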

Data set [2] in a line: Half life in mouse brain. It counts as ADME, tissue-based. The method in brief:
(§1)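 Peptides at 500 µM final in 15% mouse brain homogenate (washed) or 100% mouse serum, 2.3 mg/mL protein, 50 mM Tris pH 7.4, 37 °C; sampled 0–300 min in triplicate; stopped with acetonitrile, acidified, centrifuged, remaining peptide by RP-HPLC.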

Data set [3] deals with Mu-type opioid receptor (Rattus norvegicus, UniProt P33535). Kind of data set: Binding affinity to mu opioid receptor in rat brain synaptosome membrane by radioligand binding assay. It is filed as cell membranes. The method in brief: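 Competition vs [3H]Tyr-D-Ala-Gly-MePhe-Gly-ol (DAMGO-type mu ligand) 0.5 nM, 1 h, on rat brain synaptosomal membranes (300–500 µg/mL protein) in 50 mM Tris–HCl pH 7.4; nonspecific binding with 10 µM naloxone; duplicates, repeated at least three times.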
Chain of Mu-type opioid receptor (Rattus norvegicus, UniProt P33535) (P33535 whole entry): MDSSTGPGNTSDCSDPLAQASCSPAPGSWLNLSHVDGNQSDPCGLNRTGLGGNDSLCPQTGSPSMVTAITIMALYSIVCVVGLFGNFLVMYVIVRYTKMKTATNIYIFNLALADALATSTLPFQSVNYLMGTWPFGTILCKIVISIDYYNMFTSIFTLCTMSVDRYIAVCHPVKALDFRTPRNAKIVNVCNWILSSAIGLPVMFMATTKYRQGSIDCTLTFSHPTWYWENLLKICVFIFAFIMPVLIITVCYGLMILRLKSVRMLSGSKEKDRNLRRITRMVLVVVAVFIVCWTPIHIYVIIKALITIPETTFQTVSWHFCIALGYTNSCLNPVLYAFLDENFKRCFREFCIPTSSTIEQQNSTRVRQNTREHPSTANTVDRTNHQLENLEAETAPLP

The target in data set [4] is Delta-type opioid receptor (Rattus norvegicus, UniProt P33533). As to the kind of experiment: Binding affinity to delta opioid receptor in rat brain synaptosome membrane by radioligand binding assay. It is filed as cell membranes. The method, boiled down:
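Displacement of [3H]Tyr-c[D-Pen-Gly-Phe-D-Pen]-OH 1 nM, 3 h incubation, rat brain synaptosomal membranes (300–500 µg/mL protein), 50 mM Tris–HCl pH 7.4; 10 µM naloxone defines nonspecific binding; duplicate assays, at least three repeats.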

Data set [5] can be described thus: Half life in mouse serum. It counts as ADME, cell-free. The method, boiled down: as §1
Data set [6] concerns the target Mu-type opioid receptor (Cavia porcellus, UniProt P97266). Kind of data set: Agonist activity at mu opioid receptor in guinea pig ileum assessed as inhibition of electrically-induced twitches. It counts as functional, tissue-based. The method, boiled down:
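GPI: twitches evoked at 0.1 Hz, 50 V, 0.5-ms pulse width; isometric recording; dose–response curves with IC50 derived graphically; arithmetic mean of five to eight measurements.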

Data set [7] is described as follows: Protein binding to BSA. It counts as ADME, Bos taurus. As to conditions: cattle, isolated protein. The method in brief:
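Peptides in mammalian Ringer's solution with 10 g/L BSA and 3.9% dextran, pH 7.4, 37 °C; ultrafiltration (30 kDa cut-off, 2000g, 10 min); total and free peptide by RP-HPLC; % bound = (T−F)/T×100; triplicate.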

In data set [8] the target is Delta-type opioid receptor (Mus musculus, UniProt P32300). Kind of data set: Agonist activity at delta opioid receptor in mouse vas deferens assessed as inhibition of electrically-induced twitches. It counts as functional, tissue-based. The method in brief: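 MVD: paired rectangular pulses (1-ms width, 100-ms apart, 9 V/cm, supramaximal) every 10 s; isometric twitch recording; dose–response curves, IC50 read graphically; mean of five to eight measurements.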
Chain of Delta-type opioid receptor (Mus musculus, UniProt P32300) (P32300 whole entry): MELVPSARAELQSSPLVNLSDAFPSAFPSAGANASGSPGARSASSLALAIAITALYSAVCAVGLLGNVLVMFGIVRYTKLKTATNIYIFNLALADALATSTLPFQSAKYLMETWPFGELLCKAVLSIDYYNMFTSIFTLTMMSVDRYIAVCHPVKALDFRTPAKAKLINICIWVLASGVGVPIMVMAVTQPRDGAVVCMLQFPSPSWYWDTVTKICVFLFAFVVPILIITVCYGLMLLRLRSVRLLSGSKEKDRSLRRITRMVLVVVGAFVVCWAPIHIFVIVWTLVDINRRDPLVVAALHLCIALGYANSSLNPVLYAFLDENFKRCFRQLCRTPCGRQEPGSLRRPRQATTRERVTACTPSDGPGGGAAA

A further data set relates to Mus musculus. Kind of data set: Antinociceptive activity in mouse at 30 mg/kg, sc by tail flick test. On the set-up: dose 30 mg/kg. It is filed as functional, organism-based. The method, boiled down:
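Mice given 30 mg/kg sc (100 µL); 50 °C warm-water tail-flick, baseline responders under 5 s kept, 10 s cut-off; latencies at 5–60 min post-dose; %MPE = 100·(TL−CL)/(10−CL); saline control; six to eight mice per group, mean with SEM.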

The source of these data is ChEMBL document CHEMBL1146349, “Endomorphin-1 analogs with enhanced metabolic stability and systemic analgesic activity: design, synthesis, and pharmacological characterization” (Bioorg Med Chem, 2007).

pIC50, pKi: −log10 of the molar value. The source made the active and inactive calls. Some results are limits rather than exact numbers.

Chain of Mu-type opioid receptor (Cavia porcellus, UniProt P97266) (P97266 whole entry): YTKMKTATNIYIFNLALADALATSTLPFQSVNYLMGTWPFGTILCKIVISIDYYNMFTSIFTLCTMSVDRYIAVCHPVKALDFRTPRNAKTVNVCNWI
Chain of Delta-type opioid receptor (Rattus norvegicus, UniProt P33533) (P33533 whole entry): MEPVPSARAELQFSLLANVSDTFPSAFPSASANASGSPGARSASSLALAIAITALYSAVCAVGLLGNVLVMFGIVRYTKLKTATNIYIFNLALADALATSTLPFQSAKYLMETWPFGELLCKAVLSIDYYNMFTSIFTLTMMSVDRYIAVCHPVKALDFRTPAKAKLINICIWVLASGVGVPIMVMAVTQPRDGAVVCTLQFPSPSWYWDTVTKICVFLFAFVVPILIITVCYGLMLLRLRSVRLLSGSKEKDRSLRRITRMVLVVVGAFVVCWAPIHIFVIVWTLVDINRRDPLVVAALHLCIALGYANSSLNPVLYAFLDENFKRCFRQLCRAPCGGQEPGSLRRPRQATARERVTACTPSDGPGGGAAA

For `COc1ccc(C[C@H](N=C(N)N)C(=O)N2CCC[C@H]2C(=O)N[C@@H](Cc2c[nH]c3ccccc23)C(=O)N[C@@H](Cc2ccc(Cl)cc2)C(N)=O)cc1`, the logD in data set [1] amounted to 1.33. In addition, the figures for the half-life in [2] and in data set [5] were 3.17 h and 0.803 h, respectively. The pKi on Mu-type opioid receptor [3] is 6.27; in data set [4] it was 5.86. Also, the pIC50 was 6.07 on Mu-type opioid receptor [6] and 5.89 in data set [8]. The Activity in data set [7] is listed as 65.57%.
As for `COc1ccc(C[C@H](N=C(N)N)C(=O)N2CCC[C@@H]2C(=O)NCC(=O)N[C@@H](Cc2c[nH]c3ccccc23)C(=O)N[C@@H](Cc2ccccc2)C(N)=O)cc1`, the logD in [1] amounted to 0.78. The half-life in data set [2] stood at 7.45 h; in data set [5], 2.75 h. For the same compound, the results for the pKi (at Mu-type opioid receptor [3]; in data set [4]) were 5.97 and less than 5.00, respectively. Also, the pIC50 on Mu-type opioid receptor [6] was less than 6.00; in data set [8], less than 5.00. Besides, the Activity in data set [7] was found to be 45.15%.
As for `COc1ccc(C[C@H](N=C(N)N)C(=O)N2CCC[C@H]2C(=O)N[C@@H](Cc2c[nH]c3ccccc23)C(=O)N[C@@H](Cc2ccccc2)C(N)=O)cc1`, the logD in data set [1] amounted to 0.21. Also, the half-life was found to be 4.3 h in data set [2] and 0.522 h in data set [5]. In addition, the pKi on Mu-type opioid receptor [3] is 6.10; in data set [4], 5.32. Moreover, the pIC50 at Mu-type opioid receptor [6] is 6.01; in [8] it was 5.87. The same compound showed an Activity in [7] of 40.58%.
As to `COc1ccc(C[C@H](NC(=N)N)C(=O)N2CCC[C@@H]2C(=O)NCC(=O)N[C@@H](Cc2c[nH]c3ccccc23)C(=O)N[C@@H](Cc2ccc(Cl)cc2)C(N)=O)cc1`, the logD in data set [1] is 1.64. For the same compound, the half-life in data set [2] was 6.82 h; in data set [5] it was 3.6 h. In addition, the pKi at Mu-type opioid receptor [3] is 6.04; in data set [4], 5.83. In addition, the outcome with Mus musculus was Active. Further, the pIC50 on Mu-type opioid receptor [6] is less than 6.00; in data set [8], less than 5.00. In data set [7], this compound showed an Activity of 62.52%.

Usually logD stands for lipophilicity at a set pH, counting ionised and neutral species. Low values mean a more hydrophilic compound, high ones a more lipophilic compound. The term half-life denotes the time needed for the level to fall by half in the phase considered. A lower half-life goes with rapid decline. For orientation: pKi means the Ki on a negative log10 scale, so that one unit is a factor of ten. Low readings indicate a large Ki, high ones a small Ki. By pIC50 is commonly meant −log10 of the IC50, conventionally taken in molar units.
